How the values were obtained:
[1] = tested on: Mce F367N; assay: fluorescence polarization binding; parameters: species or system mouse; details: pH 7.0, 23°C; versus wild-type
In short: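 N-terminally fluorescein-labelled 11-aa CTD peptide (phosphorylated at central Ser2 and Ser5) was titrated with increasing concentrations of E. coli-expressed recombinant Mce protein, wild-type or mutant. Polarization was read at 23°C, pH 7.0, and Kd was derived from the binding curves. Three independent experiments were run in triplicate; error is one standard deviation.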

[2] = biological target: Mce-V372Y/C383Y (Mus musculus, UniProt O55236, C383Y/V372Y); assay: fluorescence polarization binding; details: pH 7.0, 23°C
Mce-V372Y/C383Y, sequence (O55236 227-567 V372Y/C383Y): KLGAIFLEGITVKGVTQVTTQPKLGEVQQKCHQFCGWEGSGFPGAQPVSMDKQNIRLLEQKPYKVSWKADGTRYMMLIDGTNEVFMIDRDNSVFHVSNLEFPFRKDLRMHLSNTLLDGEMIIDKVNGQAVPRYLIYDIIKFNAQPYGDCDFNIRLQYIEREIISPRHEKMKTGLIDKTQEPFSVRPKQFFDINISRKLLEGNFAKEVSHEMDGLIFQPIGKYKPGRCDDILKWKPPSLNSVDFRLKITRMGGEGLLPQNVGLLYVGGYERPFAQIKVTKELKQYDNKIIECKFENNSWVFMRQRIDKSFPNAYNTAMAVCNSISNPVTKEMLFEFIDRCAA

C[C@@H](O)[C@H](NC(=O)[C@@H]1CCCN1C(=O)[C@H](CO)NC(=O)c1ccc2c(c1)C(=O)OC21c2ccc(O)cc2Oc2cc(O)ccc21)C(=O)N[C@@H](COP(=O)(O)O)C(=O)N1CCC[C@H]1C(=O)N[C@@H](CO)C(=O)N[C@@H](Cc1ccc(O)cc1)C(=O)N[C@@H](COP(=O)(O)O)C(=O)N1CCC[C@H]1C(=O)N[C@H](C(=O)N[C@@H](CO)C(=O)O)[C@@H](C)O [Fluor-S2P3T4S5PP6S7Y1S2PP3T4S5]
effect of mutation on binding [1]: No effect in binding was observed | increase in Kd compared to wild-type Mce [2]: 4 fold
